Laboratory results taken from ChEMBL document CHEMBL1126720 (J Med Chem, 1993).

Tests used:
[1] = Hypersensitivity factor is the ratio of IC50(AA8) to IC50(UV4) under aerobic conditions; type: functional
Procedure, shortened: (§1)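 Log-phase AA8 (200 viable cells/well) or UV4 (300 viable cells/well) cells with 5000 lethally irradiated AA8 feeder cells per well, in α-MEM with 10% heat-inactivated fetal calf serum. Cell mass read after 72-78 h by methylene blue protein staining and absorbance. IC50 = concentration reducing cell mass to 50% of the mean of 8 same-plate controls; means of at least 3 determinations ± SEM. Hypersensitivity factor = aerobic IC50(AA8)/IC50(UV4).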

[2] = Growth inhibition against CHO-derived cell line AA8; type: functional, cell-based, Cricetulus griseus; procedure, shortened: as §1
[3] = Hypersensitivity factor is the ratio of IC50(AA8) to IC50(UV4) under aerobic conditions; ND = Nontoxic at the solubility level; type: functional; procedure, shortened: as §1
UV4 = test: (§2) Cytotoxicity was measured for 90% kill in UV4 cells under aerobic conditions; type: functional; settings: Cricetulus griseus
Procedure, shortened: (§3)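 Clonogenic assay in magnetically stirred 10-mL suspensions of late log-phase UV4 cells at 2×10^6 cells/mL, 37 °C, continuously gassed with 5% CO2 in air or N2; samples removed periodically across a range of drug concentrations. CT10 (concentration × time for 10% survival) taken from survival curves; hypoxic selectivity = ratio of aerobic to hypoxic CT10.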

[4] = Ratio of aerobic CT10 to that of hypoxic CT10; type: functional; procedure, shortened: as §3
[5] = Growth inhibition against CHO-derived cell line AA8 (Non toxic at solubility limit) [RB6145 used as positive control]; type: functional, cell-based, Cricetulus griseus; procedure, shortened: as §1
[6] = as §2; type: functional, Cricetulus griseus; procedure, shortened: as §3
[7] = Ratio of aerobic CT10 to that of hypoxic CT10 (for a 1-h exposure); type: functional; procedure, shortened: as §3
[8] = Cricetulus griseus, CHO-derived

Compound	HF ratio [1]	IC50 ([2]; cho-derived) [µM]	other results
Bis (3-ethyl-2,4-pentanedionato) (N,N'-bis(2-chloroethyl)ethylenediamine)cobalt(III) Percholate [listing 1 of 2 here]	4.8		
Bis (3-methyl-2,4-pentanedionato) (N,N-bis(2-chloroethyl)ethylenediamine)cobalt(III) Percholate [listing 1 of 2 here]		4.6	
Bis (2,4-pentanedionato) (N,N'-bis(2-diethylethylenediamine)cobalt(III) Percholate [listing 1 of 2 here]			HF ratio [3]: Nontoxic
Bis (3-ethyl-2,4-pentanedionato) (N,N-bis(2-chloroethyl)ethylenediamine)cobalt(III) Percholate [listing 1 of 2 here]	20		CT10 (UV4): 0.51 µM·h; Ratio [4]: 4.9
CCNCCNCC	0.7		IC50 [2, 8]: 2400 µM
Bis (3-methyl-2,4-pentanedionato) (N,N'-bis(2-chloroethyl)ethylenediamine)cobalt(III) Percholate [listing 1 of 2 here]	2.7		CT10 (UV4): > 2720 µM·h; Ratio [4]: > 1
Bis (2,4-pentanedionato) (N,N'-bis(2-diethylethylenediamine)cobalt(III) Percholate [listing 2 of 2 here]			IC50 [5]: > 5000 µM
Bis (3-methyl-2,4-pentanedionato) (N,N'-bis(2-chloroethyl)ethylenediamine)cobalt(III) Percholate [listing 2 of 2 here]		650	
ClCCNCCNCCCl	29		IC50 [2, 8]: 30 µM
Bis (3-ethyl-2,4-pentanedionato) (N,N'-bis(2-chloroethyl)ethylenediamine)cobalt(III) Percholate [listing 2 of 2 here]		139	
Bis (2,4-pentanedionato) (N,N'-bis(2-chloroethyl)ethylenediamine)cobalt(III) Percholate [listing 1 of 2 here]		890	
Bis (3-ethyl-2,4-pentanedionato) (N,N-bis(2-chloroethyl)ethylenediamine)cobalt(III) Percholate [listing 2 of 2 here]		2.3	
O=[N+]([O-])c1nccn1CC(O)CNCCBr (stereo not given)	5.9		IC50 [2, 8]: 145 µM; CT10 [6]: 6600 µM·h; Ratio [7]: 50
Bis (2,4-pentanedionato) (N,N-diethylethylenediamine)cobalt(III) Percholate [listing 1 of 2 here]	0.9		
Bis (2,4-pentanedionato) (N,N-bis(2-chloroethyl)ethylenediamine)cobalt(III) Percholate [listing 1 of 2 here]	64		CT10 (UV4): 0.64 µM·h; Ratio [4]: 1.9
Bis (3-methyl-2,4-pentanedionato) (N,N-bis(2-chloroethyl)ethylenediamine)cobalt(III) Percholate [listing 2 of 2 here]	48		CT10 (UV4): 2.4 µM·h; Ratio [4]: 20
Bis (2,4-pentanedionato) (N,N-diethylethylenediamine)cobalt(III) Percholate [listing 2 of 2 here]		34	
Bis (2,4-pentanedionato) (N,N-bis(2-chloroethyl)ethylenediamine)cobalt(III) Percholate [listing 2 of 2 here]		3.1	
Bis (2,4-pentanedionato) (N,N'-bis(2-chloroethyl)ethylenediamine)cobalt(III) Percholate [listing 2 of 2 here]	14		CT10 (UV4): 21500 µM·h; Ratio [4]: 1.6
CCN(CC)CCN	0.99		IC50 [2, 8]: 19000 µM
Bis (3-n-propyl-2,4-pentanedionato) (N,N-bis(2-chloroethyl)ethylenediamine)cobalt(III) Percholate [listing 1 of 2 here]		1.35	
Bis (3-n-propyl-2,4-pentanedionato) (N,N-bis(2-chloroethyl)ethylenediamine)cobalt(III) Percholate [listing 2 of 2 here]		18.5	
Bis (3-chlorol-2,4-pentanedionato) (N,N-bis(2-chloroethyl)ethylenediamine)cobalt(III) Percholate [listing 1 of 2 here]	13		
Bis (3-chlorol-2,4-pentanedionato) (N,N-bis(2-chloroethyl)ethylenediamine)cobalt(III) Percholate [listing 2 of 2 here]		26	
